ChEMBL document CHEMBL1128196, “Topographical modification of melanotropin peptide analogues with beta-methyltryptophan isomers at position 9 leads to differential potencies and prolonged biological activities” (J Med Chem, 1995)

What was measured:
[1] = Relative rate determined by setting MTII equal to 1 and dividing the apparent k-1 by the MTII value; type: ADME
[2] = target: T1, Melanocyte-stimulating hormone receptor (Homo sapiens, UniProt Q01726); assay: Effective concentration against Melanocortin 1 receptor transfected into L-cells was determined by concentration of peptide for 50% maximal cAMP generation; type: functional
In short: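 Human MC1R stably transfected into mouse L-cells, grown to confluence. Stopped with ice-cold ethanol. cAMP in the dried supernatant measured by competitive binding kit. Value is concentration for 50% maximal cAMP generation; n = 4.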

[3] = target: T1, Melanocyte-stimulating hormone receptor; assay: The concentration that inhibits 50% specific binding was determined against the Melanocortin 1 receptor
In short: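 Cloned human MC1R stably expressed in L-cells, grown to confluence. Cells washed in binding buffer (MEM, 25 mM HEPES pH 7.4, 0.2% BSA, phenanthroline, leupeptin, bacitracin). Cells washed, lysed in NaOH/Triton, gamma counted.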

[4] = target: Melanocortin 1 receptor (Rana pipiens); assay: Effective concentration for the effect of Melanocortin 1 receptor in the frog skin.

T1 sequence (Q01726 whole entry): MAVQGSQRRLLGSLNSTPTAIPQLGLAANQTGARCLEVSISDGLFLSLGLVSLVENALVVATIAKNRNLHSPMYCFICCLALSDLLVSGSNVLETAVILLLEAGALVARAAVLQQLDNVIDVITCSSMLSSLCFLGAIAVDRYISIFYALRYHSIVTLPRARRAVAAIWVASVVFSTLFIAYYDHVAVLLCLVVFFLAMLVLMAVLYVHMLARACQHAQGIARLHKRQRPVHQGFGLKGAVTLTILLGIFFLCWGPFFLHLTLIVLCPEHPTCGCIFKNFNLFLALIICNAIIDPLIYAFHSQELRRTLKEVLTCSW

Row | Compound | Relative dissociation rate [1] | EC50 [2] [nM] | IC50 [3] [nM] | EC50 [4] [nM]
1 | CCCC[C@H](NC(C)=O)C(=O)N[C@H]1CC(=O)NCCCCC(C(N)=O)NC(=O)C([C@@H](C)c2c[nH]c3ccccc23)NC(=O)[C@H](CCCN=C(N)N)NC(=O)C(Cc2ccccc2)NC(=O)[C@H](Cc2c[nH]cn2)NC1=O (single isomer, unassigned) | 0.75 | 0.3 | 0.5 | 0.44
2 | CCCC[C@H](NC(C)=O)C(=O)N[C@@H](CC(=O)O)C(=O)N[C@@H](Cc1c[nH]cn1)C(=O)N[C@@H](Cc1ccccc1)C(=O)N[C@@H](CCCN=C(N)N)C(=O)N[C@@H](C(=O)N[C@@H](CCCCN)C(N)=O)[C@H](C)c1c[nH]c2ccccc12 | 2.33 | 0.4 | 2 | 
3 | CCCC[C@H](NC(C)=O)C(=O)N[C@H]1CC(=O)NCCCCC(C(N)=O)NC(=O)C([C@H](C)c2c[nH]c3ccccc23)NC(=O)[C@H](CCCN=C(N)N)NC(=O)C(Cc2ccccc2)NC(=O)[C@H](Cc2c[nH]cn2)NC1=O (single isomer, unassigned) | 2.5 | 3 | 15 | 28.6
4 | CCCC[C@H](NC(C)=O)C(=O)N[C@H]1CC(=O)NCCCCC(C(N)=O)NC(=O)[C@@H]([C@@H](C)c2c[nH]c3ccccc23)NC(=O)[C@H](CCCN=C(N)N)NC(=O)C(Cc2ccccc2)NC(=O)[C@H](Cc2c[nH]cn2)NC1=O (single isomer, unassigned) | 2.58 | 1 | 3 | 0.06
